Columns and labels:
[1] = test system: Nucleic Acid; assay: Ratio of drug level in striatum to occipital in cynomolgus monkey at 185 to 259 MBq, iv measured at 70 mins by micro PET image analysis; type: ADME, organism-based, Macaca fascicularis; conditions: in vivo
Method in brief: (§1)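 Adult male cynomolgus macaques (~4–6 kg), three independent PET studies per tracer on a microPET Focus 220. Animals fasted 12 h and anesthetized with ketamine (10 mg/kg) plus glycopyrrolate (0.13 mg/kg) i.m. A 10 min positioning transmission scan and a 45 min attenuation transmission scan were run, then a 3 h dynamic emission scan after venous tracer injection. Regional TACs came from ROIs, expressed as SUV (body weight, injected dose).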

[2] = test system: Muscle tissue; assay: Biodistribution in Sprague-Dawley rat muscle at 1.48 to 2.22 MBq, iv measured at 5 mins by gamma counting analysis; type: ADME, organism-based; conditions: in vivo
Method in brief: (§2)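 Male Sprague-Dawley rats (250 - 400 g), tail-vein injection of 1.48 - 2.22 MBq radiotracer under 2.5% isoflurane in oxygen; n=4 per time point, euthanized at 5, 30 and 60 min p.i. Brain regions obtained by gross dissection; peripheral tissues collected. Samples weighed, gamma-counted against a diluted-injectate standard; %ID/g calculated.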

[3] = test system: Blood; assay: Biodistribution in Sprague-Dawley rat blood at 1.48 to 2.22 MBq, iv measured at 60 mins by gamma counting analysis; type: ADME, organism-based; conditions: in vivo, 1 h; method in brief: as §2
[4] = test system: Liver; assay: Biodistribution in Sprague-Dawley rat liver at 1.48 to 2.22 MBq, iv measured at 60 mins by gamma counting analysis; type: ADME, organism-based; conditions: in vivo, 1 h; method in brief: as §2
[5] = test system: Nucleic Acid; assay: Ratio of drug level in striatum to cerebellum in cynomolgus monkey at 185 to 259 MBq, iv measured at 40 mins by micro PET image analysis; type: ADME, organism-based, Macaca fascicularis; conditions: in vivo; method in brief: as §1
[6] = test system: Nucleic Acid; assay: Ratio of drug level in striatum to frontal in cynomolgus monkey at 185 to 259 MBq, iv measured at 70 mins by micro PET image analysis; type: ADME, organism-based, Macaca fascicularis; conditions: in vivo; method in brief: as §1
[7] = test system: Nucleic Acid; assay: Ratio of drug level in striatum to temporal region in cynomolgus monkey at 185 to 259 MBq, iv measured at 70 mins by micro PET image analysis; type: ADME, organism-based, Macaca fascicularis; conditions: in vivo; method in brief: as §1
[8] = test system: Plasma; assay: Retention time of the compound in cynomolgus monkey plasma at 185 to 259 MBq, iv by HPLC analysis; type: ADME, organism-based, Macaca fascicularis
Method in brief: (§3)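 Arterial blood (~1.5 mL) drawn at 2, 15, 30, 60 and 90 min p.i. into heparinized syringes, then centrifuged to plasma. Plasma deproteinated with 2 parts ice-cold methanol. Extract run on C-18 HPLC, MeCN/0.1 M ammonium formate pH 4.5, 0.9 mL/min, UV 254 nm. 1-min fractions over 16 min were well-counted and decay-corrected; parent percentage taken from recovered activity.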

[9] = test system: Nucleic Acid; assay: Ratio of drug level in striatum to white matter in cynomolgus monkey at 185 to 259 MBq, iv measured at 70 mins by micro PET image analysis; type: ADME, organism-based, Macaca fascicularis; conditions: in vivo; method in brief: as §1
[10] = test system: Bone; assay: Biodistribution in Sprague-Dawley rat bone at 1.48 to 2.22 MBq, iv measured at 30 mins by gamma counting analysis; type: ADME, organism-based, Bone element; conditions: in vivo, 0.5 h; method in brief: as §2
[11] = Metabolic stability in cynomolgus monkey plasma assessed as compound remaining at 185 to 259 MBq, iv measured at 60 mins by HPLC analysis; type: ADME, organism-based, Macaca fascicularis; conditions: read-out: Stability; method in brief: as §3
[12] = test system: Rattus norvegicus; assay: Biodistribution in Sprague-Dawley rat fat tissue at 1.48 to 2.22 MBq, iv measured at 60 mins by gamma counting analysis; type: ADME, organism-based, Adipose tissue; conditions: in vivo, 1 h; method in brief: as §2
[13] = Metabolic stability in cynomolgus monkey plasma assessed as compound remaining at 185 to 259 MBq, iv measured at 2 mins by HPLC analysis; type: ADME, organism-based, Macaca fascicularis; conditions: read-out: Stability; method in brief: as §3
[14] = Ratio of drug level in striatum to cerebellum in Sprague-Dawley rat at 1.48 to 2.22 MBq, iv measured at 5 to 30 mins by gamma counting analysis; type: ADME, organism-based; conditions: in vivo
Method in brief: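 Striatum, cerebellum and cortex obtained by gross dissection from Sprague-Dawley rats (250 - 400 g, n=4 per time point) after tail-vein injection of 1.48 - 2.22 MBq under isoflurane anesthesia. Tissues weighed and gamma-counted with an injectate standard to give %ID/g; ratios taken from striatal versus non-target uptake.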

[15] = test system: Nucleic Acid; assay: Ratio of drug level in striatum to white matter in cynomolgus monkey at 185 to 259 MBq, iv measured at 40 mins by micro PET image analysis; type: ADME, organism-based, Macaca fascicularis; conditions: in vivo; method in brief: as §1

Ratio [1]: > 5
Drug uptake [2]: 0.166 % ID/g
Drug uptake [3]: 0.287 % ID/g
Drug uptake [4]: 1.8 % ID/g
Ratio [5]: > 3
Ratio [6]: > 5
Ratio [7]: > 5
Retention_time [8]: 10.5 min
Ratio [9]: > 5
Drug uptake [10]: 0.144 % ID/g
remaining at 1 h [11]: 55%
Drug uptake [12]: 0.124 % ID/g
remaining at 2 min [13]: 99%
Ratio [14]: > 2
Ratio [15]: > 3
SMILES: Cn1cc(-c2ccncc2)c(-c2ccc(OCc3nc4ccccc4cc3OCC[18F])cc2)n1

— ChEMBL document CHEMBL3627597, “Synthesis of Fluorine-Containing Phosphodiesterase 10A (PDE10A) Inhibitors and the In Vivo Evaluation of F-18 Labeled PDE10A PET Tracers in Rodent and Nonhuman Primate” (J Med Chem, 2015)
